ChEMBL document CHEMBL1142960, “Synthesis and structure-activity relationships for 2,4-dinitrobenzamide-5-mustards as prodrugs for the Escherichia coli nfsB nitroreductase in gene therapy” (J Med Chem, 2007)
pIC50: −log10 of the molar value. ≈ marks a conversion by molar mass, not a printed value.

What was measured:
[1] = Toxicity in ip dosed CD1 nude mouse in DMA/PEG; format: organism-based; details: in vivo
How it was run: (§1)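 Maximum tolerated dose (MTD) determined in CD-1 nude mice after a single i.p. injection of prodrug, given in the vehicle named in each line.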

[2] = system: EMT6; assay: Antiproliferative activity against mouse EMT6 NTRpuro cells after 18 hrs; format: functional, cell-based; details: EMT6, 18 h
[3] = Antiproliferative activity against human Skov3 NTRneo cells after 18 hrs; format: functional, cell-based; details: SK-OV-3, 18 h
[4] = system: V79; assay: Selectivity ratio of IC50 for V79 NTR-ve cells to IC50 for V79 NTRpuro cells; format: functional, Cricetulus griseus
[5] = system: WiDr; assay: Antitumor activity against human 100% WiDr NTRneo tumor cells injected in CD1 nude mouse assessed as growth delay at 200 umol/kg, ip in DMA/PEG; format: functional
How it was run: (§2)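 WiDr-NTRneo tumours (100% NTR+ve, or 1:9 NTR+ve:NTR-ve mixtures) in CD-1 nude mice, given a single i.p. dose at MTD. Read-out is median growth delay to 15 mm mean diameter, plus tumours not palpable 100 days after treatment. Aziridine given at 200 µmol/kg as positive control in every experiment.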

[6] = system: EMT6; assay: Antiproliferative activity against mouse wild type EMT6 NTR-ve cells after 18 hrs; format: functional, cell-based; details: EMT6, 18 h
[7] = system: WiDr; assay: Selectivity ratio of IC50 for WiDr NTR-ve cells to IC50 for WiDr NTRneo cells; format: functional, Homo sapiens
[8] = system: V79; assay: Clonogenic survival of V79 NTRoua cells after 5 hrs by MCL assay; format: functional, Cricetulus griseus
[9] = system: EMT6; assay: Selectivity ratio of IC50 for EMT6 NTR-ve cells to IC50 forEMT6 NTRpuro cells; format: functional, Mus musculus
[10] = Selectivity ratio of IC50 for Skov3 NTR-ve cells to IC50 for Skov3 NTRneo cells; format: functional, Homo sapiens
[11] = Partition coefficient at pH 7.4 by shake-flask method; format: physicochemical; details: octanol/water
How it was run: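 Octanol-water partition coefficient by shake-flask at pH 7.4, reported with SEM.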

[12] = system: WiDr; assay: Antiproliferative activity against human WiDr NTRneo cells after 18 hrs; format: functional, cell-based
[13] = system: V79; assay: Antiproliferative activity against chinese hamster V79 NTRpuro cells after 18 hrs; format: functional, cell-based; details: Cricetulus griseus, V79, 18 h
[14] = Antiproliferative activity against human wild type Skov3 NTR-ve cells after 18 hrs; format: functional, cell-based
[15] = system: V79; assay: Clonogenic survival of 3% V79 NTRpuro cells in co-cultures with 97% V79 NTRoua after 5 hrs by MCL assay; format: functional, Cricetulus griseus
How it was run: (§3)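 Multicellular layer cocultures of 3% V79-NTRpuro activators and 97% V79oua NTR-ve targets (ouabain-resistant), exposed to prodrug for 5 h. MCLs were then trypsin-dissociated and plated in ouabain or puromycin selective media for clonogenic survival. C10 (10% survival) interpolated for activators and targets; AC/TC ratio derived. Mean with SEM or range over independent experiments.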

[16] = system: V79; assay: Clonogenic survival of 97% V79 NTRoua cells in co-cultures with 3% V79 NTRpuro cells after 5 hrs by MCL assay; format: functional, Cricetulus griseus; how it was run: as §3
[17] = system: EMT6; assay: Antitumor activity against mixed mouse EMT6/EMT6 NTRpuro cells injected in CD1 nude mouse assessed as cell kill at 200 umol/kg, ip in DMA/PEG after 18 hrs; format: functional
[18] = Stability in alpha MEM at 37 degC after 24 hrs; format: physicochemical; details: read-out: Stability
How it was run: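 Percent parent compound remaining, by HPLC, after holding in α-MEM with 5% fetal calf serum at 37 °C for 24 h.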

[19] = system: WiDr; assay: Antitumor activity against mixed human 10% WiDr NTRneo/ 90% WiDr tumor cells injected in CD1 nude mouse assessed as growth delay at 200 umol/kg, ip in DMA/PEG; format: functional; how it was run: as §2
[20] = Solubility in alpha MEM; format: physicochemical
How it was run: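 Solubility (mM) in α-MEM with 5% fetal calf serum at ambient temperature, measured by HPLC.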

[21] = system: V79; assay: Antiproliferative activity against chinese hamster wild-type V79 NTR-ve cells after 18 hrs; format: functional, cell-based; details: Cricetulus griseus, V79, 18 h
[22] = system: WiDr; assay: Antiproliferative activity against human wild type WiDr NTR-ve cells after 18 hrs; format: functional, cell-based
[23] = system: WiDr; assay: Antitumor activity against human 100% WiDr NTRneo tumor cells injected in CD1 nude mouse assessed as growth delay at 562 umol/kg, ip in DMSO/PEG; format: functional; how it was run: as §2
[24] = Toxicity in ip dosed CD1 nude mouse in DMSO; format: organism-based; details: in vivo; how it was run: as §1
[25] = system: EMT6; assay: Antitumor activity against mixed mouse EMT6/EMT6 NTRpuro cells injected in CD1 nude mouse assessed as cell kill at 562 umol/kg, ip in DMSO/PEG after 18 hrs; format: functional
[26] = Toxicity in ip dosed CD1 nude mouse in DMSO/PEG; format: organism-based; details: in vivo; how it was run: as §1
[27] = system: WiDr; assay: Antitumor activity against mixed human 10% WiDr NTRneo/ 90% WiDr tumor cells injected in CD1 nude mouse assessed as growth delay at 1780 umol/kg, ip in DMSO; format: functional; how it was run: as §2
[28] = system: V79; assay: Clonogenic survival ratio of 3% V79 NTRpuro cells to 97% V79 NTRoua cells in co-culture; format: functional, Cricetulus griseus; how it was run: as §3
[29] = system: EMT6; assay: Antitumor activity against mixed mouse EMT6/EMT6 NTRpuro cells injected in CD1 nude mouse assessed as cell kill at 133 umol/kg, ip in DMSO after 18 hrs; format: functional
[30] = system: WiDr; assay: Antitumor activity against human 100% WiDr NTRneo tumor cells injected in CD1 nude mouse assessed as growth delay at 1330 umol/kg, ip in DMSO; format: functional; how it was run: as §2
[31] = system: WiDr; assay: Antitumor activity against mixed human 10% WiDr NTRneo/ 90% WiDr tumor cells injected in CD1 nude mouse assessed as growth delay at 1330 umol/kg, ip in DMSO; format: functional; how it was run: as §2

SMILES | pIC50 [2] | pIC50 [3] | Ratio IC50 [4] | pIC50 [6] | Ratio IC50 [7] | Activity [8] [µM] | Ratio IC50 [9] | Ratio IC50 [10] | logD [11] | pIC50 [12] | pIC50 [13] | pIC50 [14] | Activity [15] [µM] | Activity [16] [µM] | remaining at 24 h [18] [%] | solubility [20] [µM] | pIC50 [21] | pIC50 [22] | MTD [24] [µmol/kg] | other results
NC(=O)c1cc(N(CCCl)CCCl)c([N+](=O)[O-])cc1[N+](=O)[O-] | 5.73 | 5.02 | 42 | 3.35 | 93 | >1000 | 261 | 98 | 1.52 | 5.02 | 4.77 | 3.10 | 98 | 120 | 99 | 750 (≈ 263 µg/mL) | 3.31 | 3.15 |  | MTD [1]: 200 µmol/kg; Activity [5]: 29 days; LCK [17]: 2.29; Activity [19]: 11 days
O=C(NCCCO)c1cc(N(CCBr)CCBr)c([N+](=O)[O-])cc1[N+](=O)[O-] | 7.30 | 6.64 | 135 | 4.18 | 224 | 100 | 1670 | 309 | 1.81 | 6.60 | 6.55 | 4.14 | 3 | 7 | 83 | 170 (≈ 84.7 µg/mL) | 4.43 | 4.25 | 1780 | Activity [23]: >83 days; LCK [25]: >3.44; MTD [26]: 562 µmol/kg; Activity [27]: 7 days
O=C(NCCO)c1cc(N(CCI)CCI)c([N+](=O)[O-])cc1[N+](=O)[O-] |  |  |  |  | 31.7 | 122 |  |  |  | 6.05 |  |  | 5.5 | 10 | 23 | 400 (≈ 231 µg/mL) |  | 4.55 |  | 
NC(=O)c1cc(N2CC2)c([N+](=O)[O-])cc1[N+](=O)[O-] [TRETAZICAR] | 7.01 | 6.19 | 2090 | 4.08 | 51.1 | 1400 | 947 | 317 | 0.14 | 5.94 | 6.59 | 3.76 | 23 | 173 |  |  | 3.43 | 4.26 |  | MTD [1]: 200 µmol/kg; Activity [5]: >88 days; LCK [17]: 3.16; Activity [19]: 14 days; Ratio [28]: 0.14
CS(=O)(=O)OCCN(CCBr)c1cc(C(=O)NCCO)c([N+](=O)[O-])cc1[N+](=O)[O-] | 6.70 | 6.21 | 620 | 3.66 | 250 |  | 1330 | 467 | 0.46 | 6.11 | 6.00 | 3.54 |  |  | 70 | 1700 (≈ 849 µg/mL) | 3.20 | 3.71 |  | 
NC(=O)c1cc(N(CCOS(N)(=O)=O)CCOS(N)(=O)=O)c([N+](=O)[O-])cc1[N+](=O)[O-] | 5.80 | 5.41 | 788 | 3.11 | 227 | >1800 | 491 | 265 | -0.95 | 5.72 | 6.06 | 3.06 | 9.5 | 800 | 95 | 1800 (≈ 850 µg/mL) | 3.19 | 3.36 |  | 
O=C(NO)c1cc(N(CCCl)CCCl)c([N+](=O)[O-])cc1[N+](=O)[O-] | 6.06 | 5.80 | 42 | 4.02 | 55 | >1400 | 110 | 124 | 1.22 | 5.70 | 5.87 | 3.70 | 43 | >300 | 91 | 1400 (≈ 514 µg/mL) | 4.29 | 3.95 | 133 | LCK [29]: 0.38
O=C(NCCO)c1cc(N(CCBr)CCBr)c([N+](=O)[O-])cc1[N+](=O)[O-] | 7.10 | 6.52 | 203 | 4.15 | 182 | 150 | 871 | 270 | 1.69 | 6.47 | 6.37 | 4.09 | 5.2 | 17 | 76 | 320 (≈ 155 µg/mL) | 4.10 | 4.21 |  | 
CS(=O)(=O)OCCN(CCBr)c1cc(C(=O)NCC(O)CO)c([N+](=O)[O-])cc1[N+](=O)[O-] (stereo unspecified) | 5.80 | 5.77 | 1660 | 3.15 | 272 | >1300 | 527 | 640 | -0.05 | 5.52 | 6.00 | 2.95 | 70 | >1300 | 63 | 1300 (≈ 688 µg/mL) | 3.13 | 3.09 | 1330 | Activity [30]: 55 days; Activity [31]: 9 days; Ratio [28]: <0.05
NC(=O)c1cc(N(CCI)CCI)c([N+](=O)[O-])cc1[N+](=O)[O-] | 7.10 | 6.37 | 54 | 4.60 | 50 | >20 | 332 | 71 | 2.41 | 6.52 | 6.70 | 4.52 | 1.65 | 2 | 69 | 40 (≈ 21.4 µg/mL) | 4.96 | 4.82 |  | MTD [1]: 200 µmol/kg; Activity [5]: 8 days; LCK [17]: 1.48
CS(=O)(=O)c1cc([N+](=O)[O-])c(C(N)=O)cc1N(CCCl)CCCl | 5.41 | 4.82 | 73 | 3.41 | 15 | >1000 | 101 | 65 |  | 4.59 | 5.02 | 3.01 | 160 | >300 |  | 330 (≈ 127 µg/mL) | 3.12 | 3.46 |  | 
CS(=O)(=O)OCCN(CCI)c1cc(C(N)=O)c([N+](=O)[O-])cc1[N+](=O)[O-] | 6.77 | 6.51 | 311 | 4.10 | 172 | >200 | 529 | 328 | 0.74 | 6.39 | 6.54 | 4.01 | 4.2 | 12 | 72 | 200 (≈ 100 µg/mL) | 4.00 | 4.15 | 1330 | Activity [30]: >82 days; Activity [31]: 15 days; Ratio [28]: 0.35
